Common to all, as to format: in vitro ADME
One series concerns the target T1, hOATP1B3 (Homo sapiens, UniProt Q9NPD5).
T1 sequence (Q9NPD5 1-702): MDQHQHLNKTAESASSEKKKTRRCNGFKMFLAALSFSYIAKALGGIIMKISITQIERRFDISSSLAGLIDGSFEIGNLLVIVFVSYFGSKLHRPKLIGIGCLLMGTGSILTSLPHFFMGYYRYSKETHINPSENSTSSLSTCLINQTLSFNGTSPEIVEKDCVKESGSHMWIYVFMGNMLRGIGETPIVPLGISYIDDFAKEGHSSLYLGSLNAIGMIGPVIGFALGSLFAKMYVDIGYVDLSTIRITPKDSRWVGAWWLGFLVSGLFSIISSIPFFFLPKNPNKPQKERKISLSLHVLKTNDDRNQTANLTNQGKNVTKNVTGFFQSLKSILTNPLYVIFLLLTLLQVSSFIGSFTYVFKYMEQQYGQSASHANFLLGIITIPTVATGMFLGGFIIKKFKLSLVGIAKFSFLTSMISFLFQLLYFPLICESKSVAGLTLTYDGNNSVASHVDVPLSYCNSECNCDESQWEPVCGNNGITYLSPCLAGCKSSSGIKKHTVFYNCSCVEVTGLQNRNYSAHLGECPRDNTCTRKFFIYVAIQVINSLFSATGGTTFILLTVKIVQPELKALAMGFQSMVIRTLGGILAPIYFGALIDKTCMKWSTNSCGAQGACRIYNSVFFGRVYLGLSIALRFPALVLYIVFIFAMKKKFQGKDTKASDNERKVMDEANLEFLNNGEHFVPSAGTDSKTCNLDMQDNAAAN

In the next series the target is T2, hOATP2B1 (Homo sapiens, UniProt O94956).
T2 sequence (O94956 1-709): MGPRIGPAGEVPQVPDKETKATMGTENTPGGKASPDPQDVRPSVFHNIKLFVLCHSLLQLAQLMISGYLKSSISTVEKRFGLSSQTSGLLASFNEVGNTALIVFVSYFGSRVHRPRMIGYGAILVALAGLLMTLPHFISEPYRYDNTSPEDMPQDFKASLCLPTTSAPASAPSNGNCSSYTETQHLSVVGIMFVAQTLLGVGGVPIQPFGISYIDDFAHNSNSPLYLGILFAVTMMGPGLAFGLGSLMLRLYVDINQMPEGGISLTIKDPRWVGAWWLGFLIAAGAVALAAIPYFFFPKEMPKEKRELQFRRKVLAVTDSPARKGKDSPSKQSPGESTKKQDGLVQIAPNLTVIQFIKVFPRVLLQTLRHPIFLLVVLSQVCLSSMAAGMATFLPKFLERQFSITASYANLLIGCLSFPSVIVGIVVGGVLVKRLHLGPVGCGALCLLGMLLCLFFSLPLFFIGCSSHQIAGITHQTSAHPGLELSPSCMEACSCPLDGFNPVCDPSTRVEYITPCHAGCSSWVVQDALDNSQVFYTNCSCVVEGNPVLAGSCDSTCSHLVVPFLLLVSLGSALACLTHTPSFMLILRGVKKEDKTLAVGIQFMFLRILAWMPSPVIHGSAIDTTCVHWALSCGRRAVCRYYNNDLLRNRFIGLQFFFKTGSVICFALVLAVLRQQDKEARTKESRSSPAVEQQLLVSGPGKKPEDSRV
Summed up:
(§1)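 Transfected and mock cells were incubated 2 min at 37 °C with 200 nmol L−1 3H-ES plus test compound. The screen used a single 100 μmol L−1 concentration with reference inhibitors as positive controls, giving an inhibition rate (n = 3, mean ± sd). […] DMSO was <0.2%. Cells were stopped with cold DPBS, rinsed three times, lysed in 0.1 mol L−1 NaOH and counted by scintillation (dpm).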

In another series the target is T3, hOCT2 (Homo sapiens, UniProt O15244).
T3 sequence (O15244 1-555): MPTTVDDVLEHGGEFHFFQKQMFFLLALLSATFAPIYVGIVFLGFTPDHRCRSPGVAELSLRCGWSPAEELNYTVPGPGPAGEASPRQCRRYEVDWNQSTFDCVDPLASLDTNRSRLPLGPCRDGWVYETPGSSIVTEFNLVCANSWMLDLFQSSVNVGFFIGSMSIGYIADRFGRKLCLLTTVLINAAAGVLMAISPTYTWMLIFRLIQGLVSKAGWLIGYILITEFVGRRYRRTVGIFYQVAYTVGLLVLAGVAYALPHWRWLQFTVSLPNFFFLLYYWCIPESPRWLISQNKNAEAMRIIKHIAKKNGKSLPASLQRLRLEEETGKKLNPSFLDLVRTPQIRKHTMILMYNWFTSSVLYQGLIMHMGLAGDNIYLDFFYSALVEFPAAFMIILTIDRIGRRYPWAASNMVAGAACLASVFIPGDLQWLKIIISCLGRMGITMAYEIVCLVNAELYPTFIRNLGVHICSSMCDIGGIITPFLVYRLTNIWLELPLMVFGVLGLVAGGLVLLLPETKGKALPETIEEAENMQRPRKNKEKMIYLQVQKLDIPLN
The experiment in a line: Inhibition of 14C-TEA uptake in hOCT2-transfected cells by liquorice ingredients. The conditions noted are these: 5 min.

For another series, the target named is T4, hOAT3 (Homo sapiens, UniProt Q8TCC7).
T4 sequence (Q8TCC7 1-542): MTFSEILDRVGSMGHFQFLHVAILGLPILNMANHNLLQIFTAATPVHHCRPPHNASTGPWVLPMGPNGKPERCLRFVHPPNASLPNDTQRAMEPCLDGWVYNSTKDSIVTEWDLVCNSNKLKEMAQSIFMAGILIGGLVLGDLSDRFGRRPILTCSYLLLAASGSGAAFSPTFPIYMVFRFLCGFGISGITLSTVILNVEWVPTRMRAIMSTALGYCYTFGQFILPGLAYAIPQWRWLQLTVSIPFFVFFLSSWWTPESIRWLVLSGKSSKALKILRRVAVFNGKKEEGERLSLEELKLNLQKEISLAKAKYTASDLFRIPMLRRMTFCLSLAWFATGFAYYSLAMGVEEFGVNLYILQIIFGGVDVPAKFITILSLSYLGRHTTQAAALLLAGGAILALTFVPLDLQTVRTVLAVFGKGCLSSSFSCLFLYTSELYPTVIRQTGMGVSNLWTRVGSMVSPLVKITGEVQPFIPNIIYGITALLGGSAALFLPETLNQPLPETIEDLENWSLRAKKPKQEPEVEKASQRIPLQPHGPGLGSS
Nature of the series: Inhibition of 3H-ES uptake in hOAT3-transfected cells by liquorice ingredients. Conditions: read-out: IC50 on hOAT3; 3H-ES probe, 2 min. Summed up: as §1

A word on the IC50: it is the concentration that gives 50% inhibition. As to `C=CC(C)(C)c1cc(/C=C/C(=O)c2ccc(O)cc2)c(OC)cc1O` [licochalcone A], the IC50 on hOATP1B3 (read-out: IC50 on hOATP1B3, 3H-ES probe, 2 min) was 1910 nM; at hOATP2B1 (read-out: IC50 on hOATP2B1, 3H-ES probe, 2 min), 1090 nM; at hOCT2 (read-out: IC50 on hOCT2, 14C-TEA probe) it was 6610 nM; on hOAT3, 3600 nM. At hOATP1B3 (screening at 100 μm), the “inhibition of hOATP1B3” value was “strong inhibitors”. Besides, on hOATP2B1 (screening at 100 μm), the “inhibition of hOATP2B1” value is listed as “strong inhibitors”. Also, at hOCT2 (100 μm, 5 μmol L^−1 14C-TEA), the “inhibitory rate on hOCT2” value was determined as 91.76%.

The values above are taken from publication PMC9064382 (RSC Advances, 2019).
